hiPSC survival – increases survival of single human iPS cells. hiPSC single-cell survival, ATPlite luminescence; 100% = ROCK inhibitor wells, 0% = DMSO. survival enhancement, % at 20 µM. 360,000 compounds, 0.044% hits; in the data active = survival enhancement above about 18%;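 also: cells exposed to compounds for 16 hours before the ATP read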
PPC-1+TRAIL kill – compounds killing PPC-1 cancer cells with TRAIL present (potentiator screen, no TRAIL-free arm); PPC-1 cells + TRAIL, ATPLite viability luminescence; cell killing (% activity), % at 4 µM or 5 µM; 220,000 compounds, 0.41% hits;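 active = cell killing above 50% in the first pass at 4 µM, then a duplicate retest at 5 µM averaging 50% or more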;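 also: plate controls were cells with TRAIL plus DMSO for no effect and medium-only wells lacking cells for full effect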
TRAIL sens C8 – caspase-8 TRAIL sensitization; NB7+C8 cells + TRAIL, ATPlite viability luminescence; inhibition (viability loss, TRAIL sensitization), % at 10 µM; 360,000 compounds, 1% hits; AID 624354;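 active = compounds causing at least 50% loss of cell viability in the single-dose screen, relative to plate controls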
beta cell repl – MIN6 beta-cell proliferation induction; MIN6 cells proliferation, ATPlite luminescence, 48 h; cells starved in 0.2% serum; 100% = growth in 10% serum; proliferation, % at 10 µM; 330,000 compounds, 0.29% hits; AID 2380;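 active = compounds whose signal lies at least 3.5 SD above the mean of all wells on their plate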;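 also: 0% = DMSO-treated cells in low-serum medium and 100% = 10% serum control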
FLuc inhib CS – counter-screen for luciferase assay inhibitors: firefly luciferase inhibition. P08659. 200,000 compounds, 1.5% hits. inhibition, % at 10 µM. ATPLite firefly luciferase biochemical luminescence, 10 min;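 active = inhibition above about 50% when tested at 10 µM, limit read from the data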
Target sequence (P08659 whole entry, looked up): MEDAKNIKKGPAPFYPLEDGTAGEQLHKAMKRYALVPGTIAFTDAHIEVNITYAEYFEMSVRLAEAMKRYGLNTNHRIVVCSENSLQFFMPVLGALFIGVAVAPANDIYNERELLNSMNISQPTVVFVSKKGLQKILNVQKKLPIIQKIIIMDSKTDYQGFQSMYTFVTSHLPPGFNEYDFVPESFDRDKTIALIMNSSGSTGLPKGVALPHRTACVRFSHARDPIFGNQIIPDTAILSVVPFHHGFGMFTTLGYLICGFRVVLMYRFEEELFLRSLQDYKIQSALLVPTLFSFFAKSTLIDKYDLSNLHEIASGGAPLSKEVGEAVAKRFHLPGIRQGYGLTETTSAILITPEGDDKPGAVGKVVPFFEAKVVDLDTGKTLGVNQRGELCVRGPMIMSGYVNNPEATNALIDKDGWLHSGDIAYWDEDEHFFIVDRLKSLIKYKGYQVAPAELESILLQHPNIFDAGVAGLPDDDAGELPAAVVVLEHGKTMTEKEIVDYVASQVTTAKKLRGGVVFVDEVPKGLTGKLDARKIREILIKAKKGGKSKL
FLuc stim CS – firefly luciferase counter-screen for stimulation assays. ATPlite luciferase biochemical, luminescence, 10 min; 0 = ATP-free wells, 1 = DMSO control. activation factor at 10 µM. 200,000 tested, under 10 active. AID 1027;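 active = luciferase activation factor, scaled between plate controls, of at least 2 with compound at 10 µM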
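Assay system – cell-free luciferase reagent · Medium – PBS-based ATP solution · Dosing – test compounds dosed from 2 mM stocks in 100% DMSO · Timing – 10 min, room temperature · Technique – light output (luminescence) · Measure – luminescence gain marking luciferase activators · Controls – No-ATP low control, compound-free enzyme-plus-ATP high control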
* hit, by the source's call; nt = not tested or not shown. Sampled rows, rich in hits. Any-hit rate of the full collection: about 1.8%.

SMILES	hiPSC survival	PPC-1+TRAIL kill	TRAIL sens C8	beta cell repl	FLuc inhib CS	FLuc stim CS
COc1ccc(-c2nnn(CC(=O)NCCc3ccc(OC)c(OC)c3)n2)cc1	-0.7	3.2	1.2	-0.3	-1.0	1
Cc1ccc(Cl)c(NC(=O)COC(=O)c2ccccc2C(=O)c2ccc(Cl)c([N+](=O)[O-])c2)c1Cl	12.9	7.2	5.5	nt	-1.2	1
Nc1[nH]c(N=NC(=O)c2ccc(Cl)cc2)c2ccccc12	-1.5	17.3	23.8	0.0	48.2	0.5
CCc1nc(N)nc(N)c1-c1ccc(Cl)c([N+](=O)[O-])c1	2.5	nt	80.3*	nt	nt	nt
Cc1cccc(-c2cc3c(nn2)-c2ccccc2C3=O)c1	-1.3	35.2	44.7	-3.4	61.7*	0.4
O=C(O/N=C1\CCCc2ccccc21)c1cccs1	3.5	0.1	-5.2	-2.8	91.4*	0.1
Cc1[nH]n(-c2ccccc2)c(=O)c1C=NCc1ccco1	nt	9.1	nt	-2.4	28.3	0.7
Cc1cc(C)c(S(=O)(=O)Nc2ncccc2C)c(C)c1	0.6	nt	1.8	-3.6	nt	nt
Cc1cccc(-c2cc(C(=O)N/N=C/c3cccnc3)c3ccccc3n2)c1	-0.5	nt	11.2	-2.7	nt	nt
Cc1ccccc1NC(=O)Cc1nc(COC(=O)Cc2c(F)cccc2Cl)cs1	0.3	nt	6.6	-2.8	nt	nt
N#CCCN(Cc1ccccc1)C(C(=O)NC1CCCCC1)C1CC1 (centres undefined)	1.1	nt	-8.4	nt	nt	nt
O=C(Cn1cnc2c(nnn2Cc2ccccc2)c1=O)Nc1ccc2c(c1)OCCO2	0.2	nt	-2.4	5.6	nt	nt
O=C(NC(=S)N1CCc2ccccc21)c1ccccc1	-1.5	8.4	50.7*	0.0	51.9*	0.5
O=C(Nc1ccc(NC(=O)c2ccc3c(c2)OCCO3)cc1)c1ccccc1	0.0	nt	32.1	-3.0	nt	nt
CC(C)Nc1ccc(Nc2ccnc3cc4ccccc4cc23)cc1	-0.7	21.0	91.7*	-5.8	nt	nt
Oc1ccc(/C=N/NC(=S)Nc2cccnc2)cc1	-0.6	40.4	71.2*	-5.5	nt	nt
COc1cccc(/C=C2\Oc3ccc(O)cc3C2=O)c1O	-0.7	nt	65.5*	-5.7	nt	nt
COc1ncccc1-c1nnn(-c2ccc(Cl)c(Cl)c2)n1	1.4	12.6	17.5	-0.4	8.6	0.9
COc1ccccc1-n1cc(C(=O)NCC(=O)N2CCN(c3ccccc3)CC2)c2ccccc2c1=O	-0.7	39.6	32.4	-4.4	69.9*	0.3
O=C(COC(=O)/C=C/c1ccccc1)NC1CCCCCC1	0.0	nt	26.6	5.6	nt	nt
Cc1n[nH]c(=O)c2c(NC(=O)CSc3nnc(C4CC4)n3C)oc(C)c12	-0.3	nt	-7.9	6.3	nt	nt
O=C(NCCOc1ccccc1)c1ccc2c(c1)OCO2	-0.8	27.0	24.1	-1.8	50.8*	0.5
Cc1ccc(/C=C/C(=O)OCC(=O)NC(=O)NCc2ccco2)cc1	1.4	nt	-0.3	-1.7	nt	nt
COc1ccc(C(=O)Nc2ccccc2C(=O)Nc2cc(C)ccn2)cc1	-0.7	nt	68.0*	-5.0	nt	nt
Cc1ccc(C2=C/C(=C/c3cccs3)C(=O)O2)cc1	-2.4	13.3	-2.6	-4.3	85.2*	0.1
SMILES	hiPSC survival	PPC-1+TRAIL kill	TRAIL sens C8	beta cell repl	FLuc inhib CS	FLuc stim CS
O=C(NC(=S)Nc1ccc(N2CCCCC2)cc1)c1ccco1	-2.0	26.0	24.0	-2.2	63.4*	0.4
O=C(N/N=C/c1cc([N+](=O)[O-])ccc1O)c1ccc(COc2ccc3c(c2)CCC3)o1	-0.3	nt	52.2*	-7.2	nt	nt
O=C(Nc1cccc(NC(=O)c2ccco2)c1)c1ccc2c(c1)OCCO2	-3.3	2.4	34.9	0.2	28.4	0.7
CC1CCCC(C)N1C(=O)Cn1cnc2cc([N+](=O)[O-])ccc2c1=O (centres undefined)	2.1	19.4	0.0	-6.7	-5.3	1.1
CSc1nc2ccc(NC(=O)c3nn(C(C)C)c(=O)c4ccccc34)cc2s1	-0.5	38.1	-7.2	8.2*	11.0	0.9
COc1ccc(NS(=O)(=O)c2cc(NC(=O)c3nc4nc(C)cc(C)n4n3)ccc2C)cc1	0.4	27.3	-10.9	3.5	-4.6	1
COC(=O)Cc1c(C)nc2nc(-c3ccc(Cl)cc3)[nH]n2c1=O	-2.6	37.2	29.9	-2.3	57.8*	0.4

Screens from PubChem.
